Results published in PubChem BioAssay AID540322 (Johns Hopkins Ion Channel Center, 2011).

The compounds below were run against Potassium channel subfamily K member 9 (Homo sapiens) (UniProt Q9NPC2) (assay: KCNK9 potassium channel inhibitors, SAR follow-up, HEK293 cells, thallium flux, round II (AID 540322)). Conditions: HEK293-KCNK9, FluxOR thallium flux fluorescence.
Summary of the method: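 Material: HEK293 cells stably expressing the KCNK9 potassium channel; also added: K2SO4 plus Tl2SO4 stimulus (5x stock); compound dosing: multi-concentration series; timing: 90 min dye loading, 20 min compound pre-incubation, room temperature; measured by: FluxOR thallium-sensitive dye fluorescence, 110 s kinetic read post-stimulus; evaluation: IC50 from normalized fluorescence change; repeats: replicates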

Sequence of Potassium channel subfamily K member 9 (Homo sapiens) (Q9NPC2 whole entry, looked up): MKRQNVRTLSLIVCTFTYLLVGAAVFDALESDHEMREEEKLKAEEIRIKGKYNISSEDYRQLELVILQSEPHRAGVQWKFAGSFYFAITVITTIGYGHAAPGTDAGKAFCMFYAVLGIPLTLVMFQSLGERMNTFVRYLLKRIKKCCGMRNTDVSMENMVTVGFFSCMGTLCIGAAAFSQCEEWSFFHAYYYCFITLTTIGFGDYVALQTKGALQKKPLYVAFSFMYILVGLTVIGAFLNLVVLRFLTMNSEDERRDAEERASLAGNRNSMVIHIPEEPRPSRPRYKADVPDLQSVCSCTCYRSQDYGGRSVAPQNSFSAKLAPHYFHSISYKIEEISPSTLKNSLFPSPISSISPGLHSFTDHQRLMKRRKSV

`COc1ccccc1NC(=O)c1cccc(NC(=O)c2ccccc2)c1` and `CCOc1ccccc1NC(=O)c1cccc(NC(=O)c2ccccc2)c1` are within 1.5-fold of each other in IC50: 1410 nM for the first, 1430 nM for the second.

`COc1ccccc1-c1n[nH]c(=S)n1C(C)C1CC2CCC1C2` (stereo not given) and `Cc1ccccc1-c1n[nH]c(=S)n1C(C)C1CC2CCC1C2` (stereo not given) are within 1.5-fold of each other in IC50: 840 nM for the first, 720 nM for the second.

Going from `CC(C1CC2CCC1C2)n1c(-c2cccc(Cl)c2)n[nH]c1=S` (stereo not given) to `COc1cccc(-c2n[nH]c(=S)n2C(C)C2CC3CCC2C3)c1` (stereo not given), the IC50 falls from 440 nM to 210 nM (2.1-fold). The second is the more potent here.

Compared with `Cc1cccc(C(=O)Nc2cccc(NC(=O)c3ccccc3Cl)c2)c1`, `Cc1cccc(C(=O)Nc2cccc(NC(=O)c3ccccc3C)c2)c1` is 21-fold lower in IC50: 19800 nM for the first, 940 nM for the second.

`Cc1cccc(C(=O)Nc2cccc(NC(=O)C3CCCCC3)c2)c1` and `O=C(Nc1cccc(NC(=O)C2CCCCC2)c1)c1ccccc1` are within 1.5-fold of each other in IC50: 11900 nM for the first, 8000 nM for the second.

Compared with `CCOc1ccccc1NC(=O)c1cccc(NC(=O)C(C)(C)C)c1`, `CCOc1ccccc1NC(=O)c1cccc(NC(=O)C2CC2)c1` is 3-fold lower in IC50: 30600 nM for the first, 10200 nM for the second. The second is the more potent here.

Going from `Cc1cccc(C(=O)Nc2cccc(NC(=O)c3ccccc3C(F)(F)F)c2)c1` to `Cc1cccc(C(=O)Nc2cccc(NC(=O)c3ccccc3OC(F)(F)F)c2)c1`, the IC50 falls from 12900 nM to 1050 nM (12-fold).

Going from `COc1ccccc1NC(=O)c1cccc(NC(=O)CC2CCCC2)c1` to `CCOc1ccccc1NC(=O)c1cccc(NC(=O)CC2CCCC2)c1`, the IC50 rises from 2630 nM to 4170 nM (1.6-fold).

Compared with `CCOc1ccccc1NC(=O)c1cccc(NC(=O)c2cccc(C(F)(F)F)c2)c1`, `CCOc1ccccc1NC(=O)c1cccc(NC(=O)c2cccc(C)c2)c1` is 4.8-fold lower in IC50: 1380 nM for the first, 290 nM for the second. The second is the more potent here.

Compared with `Cc1cccc(C(=O)Nc2cccc(NC(=O)c3cccs3)c2)c1`, `Cc1cccc(C(=O)Nc2cccc(NC(=O)c3ccco3)c2)c1` is 4.1-fold lower in IC50: 6850 nM for the first, 1670 nM for the second.

`O=C(Nc1cccc(NC(=O)c2ccccc2C(F)(F)F)c1)c1ccccc1` and `Cc1ccccc1C(=O)Nc1cccc(NC(=O)c2ccccc2)c1` are within 1.5-fold of each other in IC50: 7210 nM for the first, 6480 nM for the second.

`CCOc1ccccc1NC(=O)c1cccc(NC(=O)C2CCCCC2)c1` and `CCOc1ccccc1NC(=O)c1cccc(NC(=O)C2CCCC2)c1` are within 1.5-fold of each other in IC50: 1300 nM for the first, 1840 nM for the second.

Going from `CC(C1CC2CCC1C2)n1c(-c2ccoc2)n[nH]c1=S` (stereo not given) to `CC(C1CC2CCC1C2)n1c(-c2ccsc2)n[nH]c1=S` (stereo not given), the IC50 falls from 4250 nM to 1000 nM (4.2-fold). The second is the more potent here.

First: CC(C1CC2CCC1C2)n1c(C2CCOC2)n[nH]c1=S (stereo not given)
Second: CC(C1CC2CCC1C2)n1c(-c2ccco2)n[nH]c1=S (stereo not given)
The IC50 of the first is 32-fold higher: 10300 nM for the first, 320 nM for the second.

Compared with `CCOc1ccccc1NC(=O)c1cccc(NC(=O)c2ccc(C)cc2)c1`, `CCOc1ccccc1NC(=O)c1cccc(NC(=O)c2ccccc2C)c1` is 3.4-fold lower in IC50: 14700 nM for the first, 4290 nM for the second. The second is the more potent here.

Compared with `Cc1cccc(C(=O)Nc2cccc(NC(=O)c3ccccc3OCC(C)C)c2)c1`, `CCOc1ccccc1C(=O)Nc1cccc(NC(=O)c2cccc(C)c2)c1` is 5.9-fold lower in IC50: 3390 nM for the first, 570 nM for the second.

`COc1ccccc1NC(=O)c1cccc(NC(=O)C2CCCCC2)c1` and `COc1ccccc1NC(=O)c1cccc(NC(=O)C2CCCC2)c1` are within 1.5-fold of each other in IC50: 2160 nM for the first, 1550 nM for the second.

First: CCOc1ccccc1C(=O)Nc1cccc(NC(=O)C2CCCC2)c1
Second: CCOc1cccc(NC(=O)c2cccc(NC(=O)C3CCCC3)c2)c1
The IC50 of the first is 3.7-fold lower: 1110 nM for the first, 4070 nM for the second. The first is the more potent here.

`CC(C1CC2CCC1C2)n1c(-c2ccccc2Cl)n[nH]c1=S` (stereo not given) and `CC(C1CC2CCC1C2)n1c(-c2ccccc2)n[nH]c1=S` (stereo not given) are within 1.5-fold of each other in IC50: 470 nM for the first, 520 nM for the second.

`COc1ccc(-c2n[nH]c(=S)n2C(C)C2CC3CCC2C3)cc1` (stereo not given) and `CCOc1ccccc1NC(=O)c1cccc(NC(=O)CC2CCCCC2)c1` are within 1.5-fold of each other in IC50: 1730 nM for the first, 1920 nM for the second.

First: CCOc1ccccc1C(=O)Nc1cccc(NC(=O)c2ccccc2C(F)(F)F)c1
Second: CCOc1ccccc1NC(=O)c1cccc(NC(=O)c2ccccc2C(F)(F)F)c1
The IC50 of the first is 3.2-fold higher: 1040 nM for the first, 320 nM for the second.

`COc1ccccc1C(=O)Nc1cccc(NC(=O)c2cccc(C)c2)c1` and `Cc1cccc(C(=O)Nc2cccc(NC(=O)c3ccccc3C(C)C)c2)c1` are within 1.5-fold of each other in IC50: 2720 nM for the first, 2390 nM for the second.

Compared with `COc1ccccc1C(=O)Nc1cccc(NC(=O)c2ccccc2)c1`, `COc1ccccc1C(=O)Nc1cccc(NC(=O)c2ccccc2C)c1` is 2-fold higher in IC50: 1740 nM for the first, 3490 nM for the second.

Compared with `COc1cccc(OC)c1C(=O)Nc1cccc(NC(=O)c2cccc(C)c2)c1`, `COc1cccc(C(=O)Nc2cccc(NC(=O)c3cccc(C)c3)c2)c1` is 1.5-fold higher in IC50: 19200 nM for the first, 29300 nM for the second. The first is the more potent here.

First: Cc1cccc(C(=O)Nc2cccc(NC(=O)c3ccccc3)c2)c1
Second: COc1cccc(C(=O)Nc2cccc(NC(=O)c3ccccc3)c2)c1
The IC50 of the first is 14-fold lower: 1820 nM for the first, 25900 nM for the second.

First: O=C(Nc1ccccc1Cl)c1cccc(NC(=O)C2CCCC2)c1
Second: CCOc1ccccc1NC(=O)c1cccc(NC(=O)c2ccccc2Cl)c1
The IC50 of the first is 2.2-fold higher: 5780 nM for the first, 2630 nM for the second.

Compared with `COc1ccccc1C(=O)Nc1cccc(NC(=O)c2ccccc2OC(F)(F)F)c1`, `COc1ccccc1C(=O)Nc1cccc(NC(=O)c2ccccc2OC)c1` is 3.1-fold higher in IC50: 1170 nM for the first, 3620 nM for the second. The first is the more potent here.

Going from `COc1ccccc1NC(=O)c1cccc(NC(=O)c2ccccc2OC)c1` to `CCOc1ccccc1NC(=O)c1cccc(NC(=O)c2ccccc2OC)c1`, the IC50 falls from 3020 nM to 1180 nM (2.6-fold). The second is the more potent here.

Going from `COc1ccccc1C(=O)Nc1cccc(NC(=O)c2ccccc2C(C)C)c1` to `CCOc1ccccc1C(=O)Nc1cccc(NC(=O)c2ccccc2OC)c1`, the IC50 rises from 740 nM to 1980 nM (2.7-fold). The first is the more potent here.

Compared with `Cc1cccc(C(=O)Nc2cccc(NC(=O)c3cccc(Cl)c3)c2)c1`, `Cc1cccc(C(=O)Nc2cccc(NC(=O)c3cccc(C)c3)c2)c1` is 14-fold lower in IC50: 13400 nM for the first, 990 nM for the second. The second is the more potent here.

Compared with `O=C(Nc1cccc(NC(=O)c2ccccn2)c1)c1ccccc1`, `CCOc1ccccc1NC(=O)c1cccc(NC(=O)c2cccc(Cl)c2)c1` is 2.9-fold lower in IC50: 5370 nM for the first, 1840 nM for the second.

First: CCOc1ccccc1NC(=O)c1cccc(NC(=O)c2ccccc2OC(F)(F)F)c1
Second: COc1ccccc1NC(=O)c1cccc(NC(=O)c2ccccc2C(F)(F)F)c1
The IC50 of the first is 1.6-fold lower: 800 nM for the first, 1320 nM for the second.

Work on `CCOc1ccccc1NC(=O)c1cccc(NC(=O)c2cccc(OC)c2)c1` yielded an IC50 of 2330 nM.
